Experimental data: ChEMBL document CHEMBL1131049, “Antiviral activities of methylated nordihydroguaiaretic acids. 2. Targeting herpes simplex virus replication by the mutation insensitive transcription inhibitor tetra-O-methyl-NDGA” (J Med Chem, 1998)
pIC50: −log10 of the molar value. Several values for one entry are separate records, joined by “and”; a condition that tells them apart may be missing. Equal values may be shown once.

Key:
[1] = test system: Vero; test: Comparative Potency (IC50s) at HSV-1 passage 4 in vero cells; assay type: functional, cell-based; conditions: Chlorocebus sabaeus
In short: (§1)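 Vero cells infected with 100 TCID50 of HSV-1 (Sm44) or HSV-2 (Sav); compound in DMSO diluted in medium and added 2 h post-infection, triplicates per concentration. Passaging: virus recovered from cultures at the IC50 infected fresh Vero cells, and the IC50 was redetermined each passage.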

[2] = Mortality in 5 mice when intraperitoneally administered daily once for 7 days at dose 50 mg/kg; assay type: ADME, organism-based; set-up: dose 50 mg/kg, route intraperitoneal; conditions: mouse, in vivo, ip, 168 h
[3] = Relative safety was expressed as Selective index (TC50/IC50) at HSV-1 passage 10 in vero cells; assay type: functional
In short: (§2)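 SI = TC50/IC50 per passage. IC50 comes from serial passage of HSV-1 Sm44 or HSV-2 Sav in Vero cells (100 TCID50, drug added 2 h p.i., CPE read-out, triplicates). TC50 comes from uninfected Vero cells by a tetrazolium viability assay, run three times in triplicate and averaged.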

[4] = test system: Vero; test: Comparative Potency (IC50s) at HSV-1 passage 6 in vero cells; assay type: functional, cell-based; conditions: Chlorocebus sabaeus; in short: as §1
[5] = test system: Mus musculus; test: Percent Change in body weight of 5 mice when intraperitoneally administered daily once for 7 days at dose 50 mg/kg; assay type: functional; conditions: route intraperitoneal
[6] = test system: Vero; test: Comparative Potency (IC50s) at HSV-1 passage 8 in vero cells; assay type: functional, cell-based; conditions: Chlorocebus sabaeus; in short: as §1
[7] = test system: Vero; test: Comparative Potency (IC50s) at HSV-1 passage 10 in vero cells; assay type: functional, cell-based, Chlorocebus sabaeus; in short: as §1
[8] = Relative safety was expressed as Selective index (TC50/IC50) at HSV-1 passage 7 in vero cells; assay type: functional; in short: as §2
[9] = Relative safety was expressed as Selective index (TC50/IC50) at HSV-1 passage 1 in vero cells; assay type: functional; in short: as §2
[10] = test system: Vero; test: Comparative Potency (IC50s) at HSV-2 passage 3 in vero cells; assay type: functional, cell-based; conditions: Chlorocebus sabaeus; in short: as §1
[11] = test system: Vero; test: Comparative Potency (IC50s) at HSV-1 passage 2 in vero cells; assay type: functional, cell-based; conditions: Chlorocebus sabaeus; in short: as §1
[12] = test system: Vero; test: Comparative Potency (IC50s) at HSV-1 passage 5 in vero cells; assay type: functional, cell-based; conditions: Chlorocebus sabaeus; in short: as §1
[13] = Mortality in 5 mice when intraperitoneally administered daily once for 7 days at dose 100 mg/kg; assay type: ADME, organism-based; set-up: dose 100 mg/kg, route intraperitoneal; conditions: mouse, in vivo, ip, 168 h
[14] = test system: Vero; test: Comparative Potency (IC50s) at HSV-2 passage 4 in vero cells; assay type: functional, cell-based; conditions: Chlorocebus sabaeus; in short: as §1
[15] = Relative safety was expressed as Selective index (TC50/IC50) at HSV-1 passage 8 in vero cells; assay type: functional; in short: as §2
[16] = Relative safety was expressed as Selective index (TC50/IC50) at HSV-2 passage 1 in vero cells; assay type: functional; in short: as §2
[17] = test system: Vero; test: Comparative Potency (IC50s) at HSV-1 passage 9 in vero cells; assay type: functional, cell-based; conditions: Chlorocebus sabaeus; in short: as §1
[18] = Relative safety was expressed as Selective index (TC50/IC50) at HSV-2 passage 3 in vero cells; assay type: functional; in short: as §2
[19] = Relative safety was expressed as Selective index (TC50/IC50) at HSV-1 passage 4 in vero cells; assay type: functional; in short: as §2
[20] = Relative safety was expressed as Selective index (TC50/IC50) at HSV-2 passage 4 in vero cells; assay type: functional; in short: as §2
[21] = Mortality in 5 mice when intraperitoneally administered daily twice for 5 days at dose 50 mg/kg; assay type: ADME, organism-based; set-up: dose 50 mg/kg, route intraperitoneal; conditions: mouse, in vivo, ip, 120 h
[22] = test system: Vero; test: Comparative Potency (IC50s) at HSV-1 passage 3 in vero cells; assay type: functional, cell-based; conditions: Chlorocebus sabaeus; in short: as §1
[23] = Relative safety was expressed as Selective index (TC50/IC50) at HSV-1 passage 2 in vero cells; assay type: functional; in short: as §2
[24] = Relative safety was expressed as Selective index (TC50/IC50) at HSV-2 passage 2 in vero cells; assay type: functional; in short: as §2
[25] = test system: Mus musculus; test: Percent Change in body weight of 5 mice when intraperitoneally administered daily once for 1 day at dose 300 mg/kg; assay type: functional; conditions: route intraperitoneal
[26] = test system: Vero; test: Comparative Potency (IC50s) at HSV-1 passage 7 in vero cells; assay type: functional, cell-based; conditions: Chlorocebus sabaeus; in short: as §1
[27] = Relative safety was expressed as Selective index (TC50/IC50) at HSV-1 passage 3 in vero cells; assay type: functional; in short: as §2
[28] = Mortality in 5 mice when intraperitoneally administered daily once for 7 days at dose 25 mg/kg; assay type: ADME, organism-based; set-up: dose 25 mg/kg, route intraperitoneal; conditions: mouse, in vivo, ip, 168 h
[29] = Relative safety was expressed as Selective index (TC50/IC50) at HSV-1 passage 9 in vero cells; assay type: functional; in short: as §2
[30] = test system: Vero; test: Comparative Potency (IC50s) at HSV-2 passage 1 in vero cells; assay type: functional, cell-based; conditions: Chlorocebus sabaeus; in short: as §1
[31] = Relative safety was expressed as Selective index (TC50/IC50) at HSV-1 passage 5 in vero cells; assay type: functional; in short: as §2
[32] = Relative safety was expressed as Selective index (TC50/IC50) at HSV-1 passage 6 in vero cells; assay type: functional; in short: as §2
[33] = test system: Vero; test: Comparative Potency (IC50s) at HSV-2 passage 2 in vero cells; assay type: functional, cell-based; conditions: Chlorocebus sabaeus; in short: as §1
[34] = Ralative safety was expressed as Selective index (TC50/IC50) at HSV-2 passage 4 in vero cells; assay type: functional; in short: as §2
[35] = Ralative safety was expressed as Selective index (TC50/IC50) at HSV-2 passage 3 in vero cells; assay type: functional; in short: as §2
[36] = Ralative safety was expressed as Selective index (TC50/IC50) at HSV-1 passage 4 in vero cells; assay type: functional; in short: as §2
[37] = Ralative safety was expressed as Selective index (TC50/IC50) at HSV-1 passage 10 in vero cells; assay type: functional; in short: as §2
[38] = Ralative safety was expressed as Selective index (TC50/IC50) at HSV-1 passage 1 in vero cells; assay type: functional; in short: as §2
[39] = Ralative safety was expressed as Selective index (TC50/IC50) at HSV-1 passage 6 in vero cells; assay type: functional; in short: as §2
[40] = Ralative safety was expressed as Selective index (TC50/IC50) at HSV-1 passage 8 in vero cells; assay type: functional; in short: as §2
[41] = Ralative safety was expressed as Selective index (TC50/IC50) at HSV-1 passage 3 in vero cells; assay type: functional; in short: as §2
[42] = Ralative safety was expressed as Selective index (TC50/IC50) at HSV-2 passage 1 in vero cells; assay type: functional; in short: as §2
[43] = Ralative safety was expressed as Selective index (TC50/IC50) at HSV-1 passage 2 in vero cells; assay type: functional; in short: as §2
[44] = Ralative safety was expressed as Selective index (TC50/IC50) at HSV-2 passage 2 in vero cells; assay type: functional; in short: as §2
[45] = Ralative safety was expressed as Selective index (TC50/IC50) at HSV-1 passage 7 in vero cells; assay type: functional; in short: as §2
[46] = Ralative safety was expressed as Selective index (TC50/IC50) at HSV-1 passage 5 in vero cells; assay type: functional; in short: as §2
[47] = Ralative safety was expressed as Selective index (TC50/IC50) at HSV-1 passage 9 in vero cells; assay type: functional; in short: as §2

## COc1ccc(C[C@@H](C)[C@@H](C)Cc2ccc(OC)c(OC)c2)cc1OC [TERAMEPROCOL]
[1]
  pIC50: 5.22
[2]
  Mortality: 0
[3]
  Selectivity index: 33.5
[4]
  pIC50: 5.16
[5]
  Change: -2.8%
[6]
  pIC50: 5.00
[7]
  pIC50: 4.93 and 5.35
[8]
  Selectivity index: 22.9
[9]
  Selectivity index: 13.7
[10]
  pIC50: 4.96
[11]
  pIC50: 5.36
[12]
  pIC50: 5.19
[13]
  Mortality: 0
[14]
  pIC50: 4.96
[15]
  Selectivity index: 16.1
[16]
  Selectivity index: 38.3
[17]
  pIC50: 5.05
[18]
  Selectivity index: 14.4
[19]
  Selectivity index: 26.8
[20]
  Selectivity index: 14.4
[21]
  Mortality: 1
[22]
  pIC50: 5.08
[23]
  Selectivity index: 36.4
[24]
  Selectivity index: 14.4
[25]
  Change: -2.66%
[26]
  pIC50: 5.16
[27]
  Selectivity index: 19.4
[28]
  Mortality: 0
[29]
  Selectivity index: 18.1
[30]
  pIC50: 5.38
[31]
  Selectivity index: 24.7
[32]
  Selectivity index: 22.9
[33]
  pIC50: 4.96

## Nc1nc2c(ncn2COCCO)c(=O)[nH]1 [ACYCLOVIR]
[1]
  pIC50: 3.86
[34]
  Selectivity index: 50
[35]
  Selectivity index: 70
[4]
  pIC50: 3.88
[36]
  Selectivity index: 32
[6]
  pIC50: 3.35
[37]
  Selectivity index: 10
[38]
  Selectivity index: 589
[39]
  Selectivity index: 34
[40]
  Selectivity index: 23
[41]
  Selectivity index: 50
[42]
  Selectivity index: 667
[10]
  pIC50: 4.20
[43]
  Selectivity index: 117
[11]
  pIC50: 4.42
[12]
  pIC50: 3.95
[14]
  pIC50: < 4.05
[17]
  pIC50: 3.42
[44]
  Selectivity index: 100
[22]
  pIC50: < 4.05
[45]
  Selectivity index: 23
[26]
  pIC50: 3.72
[30]
  pIC50: 5.18
[46]
  Selectivity index: 40
[47]
  Selectivity index: 11
[33]
  pIC50: < 4.35
